Measured values reported in publication PMC2212458 (The Journal of Experimental Medicine, 1998).

How the values were obtained:
H-2D^b = H-2D^b (Mus musculus, UniProt P01899); experiment: MHC class I stabilization assay on RMA/S cells; format: binding
Method in brief: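 RMA/S cells (TAP-deficient, H-2b) preincubated 24 h at room temperature, then pulsed with peptides across a concentration range, with control peptides, at room temperature (25°C). Next, 4 h at 37°C to allow turnover of empty class I. Stained with FITC anti-H-2Db mAb KH95 for 1 h at 4°C and analysed by flow cytometry. Expressed as percentage of maximal stabilization at 100 μM.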

[1] = tested on: gp100-reactive T cells with EL-4 thymoma cells; experiment: Recognition of peptide-pulsed EL-4 at limiting concentrations, IFN-γ ELISA; format: cell-based; conditions: human versus mouse epitope

H-2D^b, sequence (P01899 whole entry, looked up): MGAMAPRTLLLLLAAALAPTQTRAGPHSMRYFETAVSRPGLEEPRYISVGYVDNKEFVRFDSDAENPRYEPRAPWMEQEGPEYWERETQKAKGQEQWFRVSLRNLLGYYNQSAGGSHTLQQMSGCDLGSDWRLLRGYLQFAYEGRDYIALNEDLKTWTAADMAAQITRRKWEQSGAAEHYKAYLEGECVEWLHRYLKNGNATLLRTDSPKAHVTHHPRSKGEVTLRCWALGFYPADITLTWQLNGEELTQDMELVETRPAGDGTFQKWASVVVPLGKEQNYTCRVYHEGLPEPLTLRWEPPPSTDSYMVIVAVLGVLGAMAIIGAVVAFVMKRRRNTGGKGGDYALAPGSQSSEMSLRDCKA

KVPRNQDWL [hgp100_25–33] was tested, and the “affinity for H-2D^b” value (H-2D^b; compared with mgp100_25–33, Fig. 6) was “dramatically increased affinity”, the “increase in ability to stabilize “empty” D^b on RMA-S cells” value (H-2D^b; human versus mouse epitope) was 2 log and the “increase in ability to trigger interferon γ release by T cells” value [1] was 3 log.
